Test results taken from ChEMBL document CHEMBL4689842, “EUbOPEN Chemogenomics Library wave 1” (2021).

Tested on: HEK-293T
Experiment: Multiplex assay against HEK293T;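 for Population Tubulin-Different-Phenotype (%): share of the cells with healthy nuclei that show this phenotype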
Assay type: toxicity, cell-based
Conditions: human
Summary of the method: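 Live cells carried four stains from seeding: Hoechst33342, BioTracker Green Microtubule Cytoskeleton Dye, MitoTracker Red and Annexin V Alexa Fluor 680. They were imaged on a CQ1 microscope at 37°C and 5% CO2 after compound addition. Using CellPathfinder machine-learning gating, cells were split into Hoechst high-intensity objects or normal cells, normal cells into healthy, pyknosed or fragmented nuclei, and pyknosed cells into mitotic or apoptotic; tubulin, mitochondrial-mass and membrane-permeability phenotypes are per cents of healthy-nucleus cells.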

[1] = 12 h, 1 µM, compound concentration 1 uM, replicate 1
[2] = 12 h, 1 µM, compound concentration 1 uM, replicate 2
[3] = 12 h, 10 µM, compound concentration 10 uM, replicate 1
[4] = 12 h, 10 µM, compound concentration 10 uM, replicate 2
[5] = 24 h, 1 µM, compound concentration 1 uM, replicate 1
[6] = 24 h, 1 µM, compound concentration 1 uM, replicate 2
[7] = 24 h, 10 µM, compound concentration 10 uM, replicate 1
[8] = 24 h, 10 µM, compound concentration 10 uM, replicate 2
[9] = 48 h, 1 µM, compound concentration 1 uM, replicate 1
[10] = 48 h, 1 µM, compound concentration 1 uM, replicate 2
[11] = 48 h, 10 µM, compound concentration 10 uM, replicate 1
[12] = 48 h, 10 µM, compound concentration 10 uM, replicate 2

## CNc1oc(-c2cccc3ccccc23)nc1C#N
[1]
  Population Apoptotic (%): 59%
  Population Fragmented Nuclei (%): 14%
  Population Healthy Nuclei (%): 60%
  Population Hoechst High Intensity Objects (%): 30%
  Population Membrane Permeable-Phenotype (%): 3%
  Population Mitochondria Different-Phenotype (%): 62%
  Population Mitotic Cells (%): 40%
  Population Normal (%): 69%
  Population Pyknosed Nuclei (%): 25%
  Population Tubulin-Different-Phenotype (%): 31%
  Total Cell Count: 276
[2]
  Population Apoptotic (%): 14%
  Population Fragmented Nuclei (%): 8%
  Population Healthy Nuclei (%): 61%
  Population Hoechst High Intensity Objects (%): 11%
  Population Membrane Permeable-Phenotype (%): 8%
  Population Mitochondria Different-Phenotype (%): 16%
  Population Mitotic Cells (%): 85%
  Population Normal (%): 88%
  Population Pyknosed Nuclei (%): 29%
  Population Tubulin-Different-Phenotype (%): 12%
  Total Cell Count: 270
[3]
  Population Apoptotic (%): 41%
  Population Fragmented Nuclei (%): 83%
  Population Healthy Nuclei (%): 15%
  Population Hoechst High Intensity Objects (%): 41%
  Population Membrane Permeable-Phenotype (%): 0%
  Population Mitochondria Different-Phenotype (%): 1%
  Population Mitotic Cells (%): 58%
  Population Normal (%): 58%
  Population Pyknosed Nuclei (%): 1%
  Population Tubulin-Different-Phenotype (%): 0%
  Total Cell Count: 2858
[4]
  Population Apoptotic (%): 25%
  Population Fragmented Nuclei (%): 86%
  Population Healthy Nuclei (%): 12%
  Population Hoechst High Intensity Objects (%): 47%
  Population Membrane Permeable-Phenotype (%): 4%
  Population Mitochondria Different-Phenotype (%): 2%
  Population Mitotic Cells (%): 75%
  Population Normal (%): 52%
  Population Pyknosed Nuclei (%): 0%
  Population Tubulin-Different-Phenotype (%): 1%
  Total Cell Count: 2861
[5]
  Population Apoptotic (%): 38%
  Population Fragmented Nuclei (%): 17%
  Population Healthy Nuclei (%): 64%
  Population Hoechst High Intensity Objects (%): 29%
  Population Membrane Permeable-Phenotype (%): 6%
  Population Mitochondria Different-Phenotype (%): 41%
  Population Mitotic Cells (%): 61%
  Population Normal (%): 70%
  Population Pyknosed Nuclei (%): 17%
  Population Tubulin-Different-Phenotype (%): 25%
  Total Cell Count: 325
[6]
  Population Apoptotic (%): 32%
  Population Fragmented Nuclei (%): 6%
  Population Healthy Nuclei (%): 79%
  Population Hoechst High Intensity Objects (%): 14%
  Population Membrane Permeable-Phenotype (%): 15%
  Population Mitochondria Different-Phenotype (%): 8%
  Population Mitotic Cells (%): 67%
  Population Normal (%): 85%
  Population Pyknosed Nuclei (%): 13%
  Population Tubulin-Different-Phenotype (%): 26%
  Total Cell Count: 316
[7]
  Population Apoptotic (%): 15%
  Population Fragmented Nuclei (%): 83%
  Population Healthy Nuclei (%): 15%
  Population Hoechst High Intensity Objects (%): 40%
  Population Membrane Permeable-Phenotype (%): 0%
  Population Mitotic Cells (%): 84%
  Population Normal (%): 59%
  Population Pyknosed Nuclei (%): 0%
  Population Tubulin-Different-Phenotype (%): 0%
  Total Cell Count: 2556
[8]
  Population Apoptotic (%): 13%
  Population Fragmented Nuclei (%): 88%
  Population Healthy Nuclei (%): 10%
  Population Hoechst High Intensity Objects (%): 48%
  Population Membrane Permeable-Phenotype (%): 4%
  Population Mitochondria Different-Phenotype (%): 1%
  Population Mitotic Cells (%): 86%
  Population Normal (%): 51%
  Population Pyknosed Nuclei (%): 1%
  Population Tubulin-Different-Phenotype (%): 3%
  Total Cell Count: 2734
[9]
  Population Apoptotic (%): 39%
  Population Fragmented Nuclei (%): 14%
  Population Healthy Nuclei (%): 78%
  Population Hoechst High Intensity Objects (%): 32%
  Population Membrane Permeable-Phenotype (%): 2%
  Population Mitochondria Different-Phenotype (%): 17%
  Population Mitotic Cells (%): 60%
  Population Normal (%): 67%
  Population Pyknosed Nuclei (%): 7%
  Population Tubulin-Different-Phenotype (%): 17%
  Total Cell Count: 470
[10]
  Population Apoptotic (%): 18%
  Population Fragmented Nuclei (%): 8%
  Population Healthy Nuclei (%): 84%
  Population Hoechst High Intensity Objects (%): 14%
  Population Membrane Permeable-Phenotype (%): 7%
  Population Mitochondria Different-Phenotype (%): 3%
  Population Mitotic Cells (%): 81%
  Population Normal (%): 85%
  Population Pyknosed Nuclei (%): 6%
  Population Tubulin-Different-Phenotype (%): 14%
  Total Cell Count: 536
[11]
  Population Apoptotic (%): 15%
  Population Fragmented Nuclei (%): 82%
  Population Healthy Nuclei (%): 16%
  Population Hoechst High Intensity Objects (%): 43%
  Population Membrane Permeable-Phenotype (%): 0%
  Population Mitochondria Different-Phenotype (%): 0%
  Population Mitotic Cells (%): 85%
  Population Normal (%): 56%
  Population Pyknosed Nuclei (%): 1%
  Population Tubulin-Different-Phenotype (%): 0%
  Total Cell Count: 2084
[12]
  Population Apoptotic (%): 16%
  Population Fragmented Nuclei (%): 84%
  Population Healthy Nuclei (%): 14%
  Population Hoechst High Intensity Objects (%): 52%
  Population Membrane Permeable-Phenotype (%): 1%
  Population Mitotic Cells (%): 83%
  Population Normal (%): 47%
  Population Tubulin-Different-Phenotype (%): 1%
  Total Cell Count: 2135

## Cl.Cl.NC1(c2ccc(-c3nc4ccn5c(=O)[nH]nc5c4cc3-c3ccccc3)cc2)CCC1
[1]
  Population Apoptotic (%): 25%
  Population Fragmented Nuclei (%): 19%
  Population Healthy Nuclei (%): 63%
  Population Hoechst High Intensity Objects (%): 20%
  Population Membrane Permeable-Phenotype (%): 13%
  Population Mitochondria Different-Phenotype (%): 10%
  Population Mitotic Cells (%): 74%
  Population Normal (%): 79%
  Population Pyknosed Nuclei (%): 17%
  Population Tubulin-Different-Phenotype (%): 15%
  Total Cell Count: 657
[2]
  Population Apoptotic (%): 11%
  Population Fragmented Nuclei (%): 8%
  Population Healthy Nuclei (%): 85%
  Population Hoechst High Intensity Objects (%): 5%
  Population Membrane Permeable-Phenotype (%): 6%
  Population Mitochondria Different-Phenotype (%): 20%
  Population Mitotic Cells (%): 88%
  Population Normal (%): 94%
  Population Pyknosed Nuclei (%): 6%
  Population Tubulin-Different-Phenotype (%): 34%
  Total Cell Count: 1341
[3]
  Population Apoptotic (%): 31%
  Population Fragmented Nuclei (%): 27%
  Population Healthy Nuclei (%): 30%
  Population Hoechst High Intensity Objects (%): 56%
  Population Membrane Permeable-Phenotype (%): 18%
  Population Mitochondria Different-Phenotype (%): 27%
  Population Mitotic Cells (%): 68%
  Population Normal (%): 43%
  Population Pyknosed Nuclei (%): 42%
  Population Tubulin-Different-Phenotype (%): 43%
  Total Cell Count: 496
[4]
  Population Apoptotic (%): 14%
  Population Fragmented Nuclei (%): 5%
  Population Healthy Nuclei (%): 71%
  Population Hoechst High Intensity Objects (%): 65%
  Population Membrane Permeable-Phenotype (%): 23%
  Population Mitochondria Different-Phenotype (%): 25%
  Population Mitotic Cells (%): 85%
  Population Normal (%): 34%
  Population Pyknosed Nuclei (%): 22%
  Population Tubulin-Different-Phenotype (%): 82%
  Total Cell Count: 798
[5]
  Population Apoptotic (%): 23%
  Population Fragmented Nuclei (%): 20%
  Population Healthy Nuclei (%): 68%
  Population Hoechst High Intensity Objects (%): 17%
  Population Membrane Permeable-Phenotype (%): 18%
  Population Mitochondria Different-Phenotype (%): 8%
  Population Mitotic Cells (%): 76%
  Population Normal (%): 82%
  Population Pyknosed Nuclei (%): 10%
  Population Tubulin-Different-Phenotype (%): 38%
  Total Cell Count: 645
[6]
  Population Apoptotic (%): 8%
  Population Fragmented Nuclei (%): 23%
  Population Healthy Nuclei (%): 73%
  Population Hoechst High Intensity Objects (%): 7%
  Population Membrane Permeable-Phenotype (%): 14%
  Population Mitochondria Different-Phenotype (%): 4%
  Population Mitotic Cells (%): 91%
  Population Normal (%): 92%
  Population Pyknosed Nuclei (%): 3%
  Population Tubulin-Different-Phenotype (%): 46%
  Total Cell Count: 2029
[7]
  Population Apoptotic (%): 41%
  Population Fragmented Nuclei (%): 40%
  Population Healthy Nuclei (%): 21%
  Population Hoechst High Intensity Objects (%): 63%
  Population Membrane Permeable-Phenotype (%): 23%
  Population Mitochondria Different-Phenotype (%): 38%
  Population Mitotic Cells (%): 58%
  Population Normal (%): 36%
  Population Pyknosed Nuclei (%): 38%
  Population Tubulin-Different-Phenotype (%): 41%
  Total Cell Count: 436
[8]
  Population Apoptotic (%): 12%
  Population Fragmented Nuclei (%): 7%
  Population Healthy Nuclei (%): 53%
  Population Hoechst High Intensity Objects (%): 69%
  Population Membrane Permeable-Phenotype (%): 29%
  Population Mitochondria Different-Phenotype (%): 20%
  Population Mitotic Cells (%): 88%
  Population Normal (%): 30%
  Population Pyknosed Nuclei (%): 39%
  Population Tubulin-Different-Phenotype (%): 92%
  Total Cell Count: 837
